bCat KO growth = primary screen for growth suppressors in beta-catenin knockout HCT116 cells (colon tumor, human). HCT116 beta-catenin knockout viability, CellTiter-Glo, 60 h; hits give low values. viability, % at 10 µM. 140,000 tested, 1.5% active;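 active means viability at or under a set limit, the compound median less 4 SD, cut at about 6% in these data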
TNAP inh noacc = human TNAP enzyme inhibitors, primary screen, biochemical, luminescent, no phosphate acceptor, uHTS; Alkaline phosphatase, tissue-nonspecific isozyme (Homo sapiens), P05186; purified TNAP, CDP-star luminescence, 30 min; inhibition, % at 20 µM; 200,000 tested, 0.26% active; AID 1012, 2008;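 active means tissue-nonspecific alkaline phosphatase inhibition above about 50% at 20 µM in the single-dose screen, limit read from the data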
Target sequence (P05186 whole entry, looked up): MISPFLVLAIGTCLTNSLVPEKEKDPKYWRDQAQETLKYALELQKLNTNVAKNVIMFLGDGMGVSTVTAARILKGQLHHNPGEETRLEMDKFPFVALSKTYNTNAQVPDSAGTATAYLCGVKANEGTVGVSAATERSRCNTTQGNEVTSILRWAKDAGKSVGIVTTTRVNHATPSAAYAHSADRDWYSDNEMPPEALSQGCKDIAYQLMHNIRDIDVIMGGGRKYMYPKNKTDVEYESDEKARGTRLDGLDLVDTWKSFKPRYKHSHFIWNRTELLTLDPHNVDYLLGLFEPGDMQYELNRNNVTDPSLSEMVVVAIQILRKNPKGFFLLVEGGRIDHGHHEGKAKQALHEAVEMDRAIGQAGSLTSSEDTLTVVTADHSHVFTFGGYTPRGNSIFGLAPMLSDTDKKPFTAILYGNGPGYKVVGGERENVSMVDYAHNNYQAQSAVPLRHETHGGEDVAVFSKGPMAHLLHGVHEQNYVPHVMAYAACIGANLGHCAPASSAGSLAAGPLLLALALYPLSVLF
TNAP inh hiacc = human TNAP enzyme inhibitors, primary screen, biochemical, luminescent, high phosphate acceptor level, uHTS; 200,000 tested, 0.03% active; inhibition, % at 20 µM; Alkaline phosphatase, tissue-nonspecific isozyme (Homo sapiens), P05186; AID 1135, 2008; purified TNAP, CDP-star luminescence, 1 M DEA;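 active means over 50% inhibition of tissue-nonspecific alkaline phosphatase at 20 µM in the single-dose screen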
TNAP act hiacc = TNAP activators at high phosphate acceptor level, primary screen, biochemical, luminescence, uHTS | purified TNAP, CDP-star luminescence, 1 M DEA, 30 min; hits give high values; 0 = EDTA background, 1 = DMSO-only activity | AID 1136, 2008 | activation factor at 20 µM | 200,000 tested, under 10 active;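 active means activation factor at least 2 at 20 µM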
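system = human TNAP | amount = enzyme diluted 1/800 final | reagent = 100 µM CDP-star substrate | signal = luminescent substrate turnover signal | dosing = one dose, 20 µM | benchmarks = EDTA negative control, DMSO positive control | measure = activation factor | timing = 30 min reaction, room temperature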
Lmaj promast = Leishmania major promastigote growth inhibition, primary screen. inhibition, % at 10 µM. 200,000 tested, 9% active. Leishmania major promastigotes, resazurin fluorescence viability; in the data active means inhibition above about 50%;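 further: promastigotes grown with compound for 44 hours at 28 °C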
HCT116 PTEN-null = growth suppression of PTEN-null HCT116, primary screen, cell-based, CellTiter-Glo | 140,000 tested, 1.2% active | HCT116 PTEN-null viability, 60 h; hits give low values | viability, % at 10 µM;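 active means viability at or below a set limit, 4 SD under the median of all tested compounds, cut at about 3.7% in these data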;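 further: PTEN knockout HCT116 line with beta catenin targeted HCT116 as companion control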
Numbers stand for hits. An excerpt weighted towards active compounds, which were near 9.6% of everything screened.

`Cc1nn(-c2ccc(F)cc2)c(C)c1CN1CCN(Cc2ccccc2)C(CCO)C1` (centres undefined) gave TNAP inh noacc inactive, TNAP inh hiacc inactive, TNAP act hiacc inactive and Lmaj promast inactive.
Screening O=[N+]([O-])c1cc(S(=O)(=O)N2CCCC2)ccc1SCCO returned TNAP inh noacc inactive, TNAP inh hiacc inactive, TNAP act hiacc inactive and Lmaj promast inactive.
`CCCC(=O)Nc1ccc2nc(SCC(=O)Nc3ccc(N4CCOCC4)c(Cl)c3)sc2c1` gave bCat KO growth inactive, TNAP inh noacc inactive, TNAP inh hiacc inactive, TNAP act hiacc inactive, Lmaj promast 99 and HCT116 PTEN-null inactive.
For CN(CC(O)CON=C1c2ccccc2-c2ccccc21)S(=O)(=O)c1ccc(Br)cc1 (centres undefined) the results were bCat KO growth inactive, TNAP inh noacc inactive, TNAP inh hiacc inactive, TNAP act hiacc inactive, Lmaj promast 100 and HCT116 PTEN-null inactive.
`Cc1cc2nc(-c3ccc(SCC(=O)Nc4nccs4)nc3)[nH]c2cc1C` gave bCat KO growth inactive, TNAP inh noacc inactive, TNAP inh hiacc inactive, TNAP act hiacc inactive, Lmaj promast inactive and HCT116 PTEN-null inactive.
Screening CC1(C)CSC(=NCCc2ccccc2)N1C(=O)c1ccc(C#N)cc1 returned bCat KO growth inactive, TNAP inh noacc inactive, TNAP inh hiacc inactive, TNAP act hiacc inactive, Lmaj promast 92 and HCT116 PTEN-null inactive.
COc1ccc(C)cc1S(=O)(=O)N(CC(=O)NCc1ccc(Cl)cc1)Cc1ccccc1 was read as bCat KO growth inactive, TNAP inh noacc inactive, TNAP inh hiacc inactive, TNAP act hiacc inactive, Lmaj promast 99 and HCT116 PTEN-null inactive.
COc1ccc(N(CC(=O)Nc2ccc3c(c2)OCO3)S(=O)(=O)c2ccccc2)c(OC)c1 was read as bCat KO growth inactive, TNAP inh noacc inactive, TNAP inh hiacc inactive, TNAP act hiacc inactive, Lmaj promast 71 and HCT116 PTEN-null inactive.
`CC1=Nc2ccccc2/C1=C\c1nc(-c2ccc(F)cc2)oc1O` gave bCat KO growth inactive, TNAP inh noacc inactive, TNAP inh hiacc inactive, TNAP act hiacc inactive, Lmaj promast inactive and HCT116 PTEN-null inactive.
`CCNC(=O)C(=O)Nc1ccc([N+](=O)[O-])cc1` gave TNAP inh noacc inactive, TNAP inh hiacc inactive, TNAP act hiacc inactive and Lmaj promast inactive.
`Cc1ccc(N(C(=O)C2COc3ccccc3O2)C(C(=O)NC2CCCCC2)c2cn(C)nc2C)cc1` (centres undefined) gave bCat KO growth inactive, TNAP inh noacc inactive, TNAP inh hiacc inactive, TNAP act hiacc inactive, Lmaj promast inactive and HCT116 PTEN-null inactive.
`O=[N+]([O-])c1cccnc1N1CCC(c2cc(-c3ccc(Cl)cc3Cl)n[nH]2)CC1` gave bCat KO growth inactive, TNAP inh noacc 79, TNAP inh hiacc inactive, TNAP act hiacc inactive, Lmaj promast inactive and HCT116 PTEN-null inactive.
Screening O=C(COc1ccc(Cl)cc1)Nc1nnc(-c2ccco2)o1 returned TNAP inh noacc inactive, TNAP inh hiacc inactive, TNAP act hiacc inactive and Lmaj promast inactive.
For CCN(CC(=O)Nc1ccc([N+](=O)[O-])cc1OC)CC(=O)NC(C)(C)C the results were bCat KO growth inactive, TNAP inh noacc inactive, TNAP inh hiacc inactive, TNAP act hiacc inactive, Lmaj promast 71 and HCT116 PTEN-null inactive.
COC(=O)c1ccc2c(=O)n(CC3CCCO3)c(SCC(=O)Nc3ccccc3Cl)nc2c1 (centres undefined) was read as bCat KO growth 2.5, TNAP inh noacc inactive, TNAP inh hiacc inactive, TNAP act hiacc inactive, Lmaj promast inactive and HCT116 PTEN-null 2.2.
Clc1nc(CN2CCCCC2)nc2sc3c(c12)CCCC3 was read as TNAP inh noacc inactive, TNAP inh hiacc inactive, TNAP act hiacc inactive and Lmaj promast inactive.
For CC(C)Cn1c(SCC(=O)N2CCc3ccccc3C2)nc2cc(Cl)ccc2c1=O the results were bCat KO growth inactive, TNAP inh noacc inactive, TNAP inh hiacc inactive, TNAP act hiacc inactive, Lmaj promast 91 and HCT116 PTEN-null inactive.
For CCC(C)N(C)Cc1cccc(C2(O)CCN(S(=O)(=O)c3ccc(F)c(C)c3)CC2)c1 (centres undefined) the results were bCat KO growth inactive, TNAP inh noacc inactive, TNAP inh hiacc inactive, TNAP act hiacc inactive, Lmaj promast 99 and HCT116 PTEN-null inactive.
CCOc1cc(CNCCc2ccc(S(N)(=O)=O)cc2)cc(Cl)c1OCc1ccccc1 was read as bCat KO growth 1.5, TNAP inh noacc inactive, TNAP inh hiacc inactive, TNAP act hiacc inactive, Lmaj promast 101 and HCT116 PTEN-null 1.9.
`COc1ccc(CCNC(=O)C(C)Sc2ccc(C)cc2)cc1OC` (centres undefined) gave bCat KO growth inactive, TNAP inh noacc inactive, TNAP inh hiacc inactive, TNAP act hiacc inactive, Lmaj promast inactive and HCT116 PTEN-null inactive.
CCOC(=O)c1oc2ccc(S(=O)(=O)n3nc(-c4ccccc4)cc3N)cc2c1C was read as bCat KO growth inactive, TNAP inh noacc inactive, TNAP inh hiacc inactive, TNAP act hiacc inactive, Lmaj promast 97 and HCT116 PTEN-null inactive.
CC(C)(C)C1CCc2c(C(=O)NNC(=O)/C=C/C(=O)O)csc2C1 (centres undefined) was read as bCat KO growth inactive, TNAP inh noacc inactive, TNAP inh hiacc inactive, TNAP act hiacc inactive, Lmaj promast inactive and HCT116 PTEN-null inactive.
Cc1cc(NC(=O)CSc2nnc(-c3cccnc3)n2Cc2ccccc2)no1 was read as TNAP inh noacc inactive, TNAP inh hiacc inactive, TNAP act hiacc inactive and Lmaj promast inactive.
Cc1ccc(OCCn2cnc3ccccc3c2=O)c([N+](=O)[O-])c1 was read as bCat KO growth inactive, TNAP inh noacc inactive, TNAP inh hiacc inactive, TNAP act hiacc inactive, Lmaj promast inactive and HCT116 PTEN-null inactive.
CCOc1cccc(OCCOCCNC(C)(C)C)c1 was read as bCat KO growth inactive, TNAP inh noacc inactive, TNAP inh hiacc inactive, TNAP act hiacc inactive, Lmaj promast inactive and HCT116 PTEN-null inactive.
O=C(c1ccccc1)c1ccccc1N/C=C/c1nnnn1-c1ccccc1 was read as bCat KO growth inactive, TNAP inh noacc inactive, TNAP inh hiacc inactive, TNAP act hiacc inactive, Lmaj promast 54 and HCT116 PTEN-null inactive.
Screening COc1ccc(-c2ccc3c(n2)sc2c(=O)[nH]c(=O)[nH]c23)cc1OC returned TNAP inh noacc inactive, TNAP inh hiacc inactive, TNAP act hiacc inactive and Lmaj promast inactive.
For Cc1ccc(NC(=O)CSc2nn(-c3ccccc3)c(=S)s2)cc1S(=O)(=O)N(C)C the results were bCat KO growth inactive, TNAP inh noacc inactive, TNAP inh hiacc inactive, TNAP act hiacc inactive, Lmaj promast 77.4 and HCT116 PTEN-null inactive.
